Pf Dd2 inh = P. falciparum Dd2 growth inhibition | SYBR Green, 72 h; active compounds read low | activity change, % at 10 µM | 2.3% of 94,000 active | AID 1159554; in the data active means activity change below about -80%; inconclusive means no clear call, values can overlap the other calls
IDH1 R132H inh = IDH1 R132H (human) inhibition | O75874 | inhibition, % at 10 µM | AID 624101 | IDH1 R132H reductase, diaphorase/resazurin fluorescence, 60 min | 0.18% of 70,000 active; in the data active means inhibition above about 34%; inconclusive means no clear call, values can overlap the other calls; inactive means below about 11%;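 further: 0% = DMSO and 100% = no enzyme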
Target sequence (O75874 whole entry R132H): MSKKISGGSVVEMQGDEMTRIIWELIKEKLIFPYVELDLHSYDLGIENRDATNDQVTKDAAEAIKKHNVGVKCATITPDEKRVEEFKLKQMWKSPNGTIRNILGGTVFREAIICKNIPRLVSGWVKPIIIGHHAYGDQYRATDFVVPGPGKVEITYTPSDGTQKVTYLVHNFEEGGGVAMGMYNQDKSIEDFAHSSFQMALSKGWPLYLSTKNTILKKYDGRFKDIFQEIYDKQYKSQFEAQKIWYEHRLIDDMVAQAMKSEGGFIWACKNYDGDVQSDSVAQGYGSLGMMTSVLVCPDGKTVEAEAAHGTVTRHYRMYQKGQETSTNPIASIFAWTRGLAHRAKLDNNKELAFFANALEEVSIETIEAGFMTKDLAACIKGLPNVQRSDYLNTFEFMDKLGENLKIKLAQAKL
KDM4C inh = blocks human GASC-1 (KDM4C) demethylase activity; Q9H3R0; GST-KDM4C 2-372, H3K9me3 peptide, LANCE TR-FRET; inhibition, % at 12.5 µM; 0.15% of 96,000 active; AID 720574;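 active means mean replicate inhibition above about 25%, with at least 55% of replicates also reaching it, limit read from the data, passing the limit was not always enough; inconclusive means only one of those two conditions met; inactive means neither condition met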
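Test system: N-terminal GST-fused human GASC-1 (KDM4C) fragment, residues 2-372; quantity: GASC-1 enzyme at 10 nM final in reaction; dosing: single dose; schedule: 30 min demethylation and 1 h detection at room temperature; signal: LANCE TR-FRET, excitation 340 nm, emissions 618 and 671 nm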
T cruzi growth-1 = inhibitors of T. cruzi proliferation | T. cruzi beta-gal in NIH3T3, GalScreen luminescence, 90 h | inhibition, % at 8.34 µM | 5.9% of 77,000 active;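 active means mean inhibition above about 93%, with at least 55% of replicates each passing it, limit read from the data, passing the limit was not always enough; inconclusive means only one of those two conditions holds; inactive means neither condition holds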
T cruzi growth-2 = blocks T. cruzi growth in NIH3T3 host cells; shares compounds with T cruzi growth-1; T. cruzi beta-gal in NIH3T3, GalScreen luminescence, 90 h; inhibition, % at 8.35 µM; 72% of 5,600 active;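 active means mean replicate inhibition above about 95% and at least 55% of replicates individually reaching it, limit read from the data; inconclusive means only one of the two criteria is met; inactive means neither criterion is met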
T cruzi growth-3 = blocks T. cruzi growth in NIH3T3 host cells | shares compounds with T cruzi growth-1 | T. cruzi beta-gal in NIH3T3, GalScreen luminescence, 90 h | inhibition, % at 2.09 µM | 21% of 5,600 active | AID 651740;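 active means mean inhibition above about 95%, with at least 55% of replicates also reaching it, limit read from the data; inconclusive means meets just one of the two conditions; inactive means meets neither condition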;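 further: plate controls were neutral control median for no effect and positive control median for full effect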
3T3 cytotox = NIH/3T3 (mouse) viability loss; NIH/3T3 viability, CellTiter-Glo ATP luminescence, 90 h; 14% of 5,600 active; AID 651742; cytotoxicity (signal decrease), % at 8.35 µM; shares compounds with T cruzi growth-1;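 active means mean signal decrease across replicates above about 35% based on untreated-well scatter, with enough replicates individually passing, limit read from the data; inconclusive means no rule stated though some were filed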;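 further: 0% = median of neutral control wells and 100% = median of positive control wells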
3T3 cytotox 2 = cytotoxicity in mouse NIH/3T3 fibroblasts; shares compounds with T cruzi growth-1; NIH/3T3 viability, CellTiter-Glo ATP luminescence, 90 h; 56% of 5,600 active; inhibition, % at 24.9 µM;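 active means mean loss of cell viability signal at or above a set limit, and enough replicates individually reaching it; inconclusive means meets only the mean limit or only the replicate share; inactive means meets neither condition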;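 further: 0% = median of neutral control wells and 100% = median of positive control wells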
Starred values were filed as active, the others as inactive; ? = inconclusive; / = no result shown. In the library only some 5.8% were active in any assay of this set; here they are far more common.

SMILES	Pf Dd2 inh	IDH1 R132H inh	KDM4C inh	T cruzi growth-1	T cruzi growth-2	T cruzi growth-3	3T3 cytotox	3T3 cytotox 2
COc1ccc(NC(=O)Nc2ccc3c(c2)C(=O)N([C@@H](C)CO)C[C@H](C)[C@H](CN(C)C(=O)Nc2ccc(OC)cc2)OCCCC[C@@H](C)O3)cc1	-71	0	2	/	/	/	/	/
C[C@H]1CN([C@@H](C)CO)C(=O)c2cccc(NC(=O)c3ccc(-c4nccs4)cc3)c2O[C@H]1CN(C)C(=O)Nc1ccc(C(F)(F)F)cc1	-45	/	-3	95	/	/	/	/
CCCNC(=O)Nc1ccc2c(c1)OC[C@H](C)N(Cc1cccnc1)C[C@@H](C)[C@@H](OC)CN(C)C2=O	-46	0	1	66	/	/	/	/
O=C(C[C@H]1C=C[C@H](NS(=O)(=O)c2ccc(F)cc2)[C@H](CO)O1)N1CCC(Cc2ccccc2)CC1	1	0	1	?	107*	-15	-18	16
C[C@H]1CN([C@@H](C)CO)C(=O)c2cc(NS(=O)(=O)c3ccc(Cl)cc3)ccc2O[C@H]1CN(C)Cc1ccc2c(c1)OCO2	-10	4	-2	45	/	/	/	/
O=C(C[C@H]1CC[C@H]2[C@@H](COC[C@H](O)CN2Cc2cc(F)ccc2F)O1)N[C@H]1CCN(Cc2ccccc2)C1	-75	/	0	124*	106*	72	-20	-1
C[C@@H]1CN([C@@H](C)CO)S(=O)(=O)c2ccc(C#Cc3cccc(F)c3)cc2O[C@H]1CN(C)S(=O)(=O)c1ccccc1F	-79	-2	-3	112*	110*	?	8	34*
C[C@@H]1CCCCO[C@@H](CN(C)C(=O)Cc2ccccc2)[C@H](C)CN([C@@H](C)CO)C(=O)c2cc(NS(=O)(=O)c3ccc(Cl)cc3)ccc2O1	6	/	0	100*	106*	74	3	47
CCc1cnc(N2[C@H](C#N)[C@H](c3ccc(C#CC(C)C)cc3)[C@H]2CO)s1	-13	/	-1	107*	98*	108*	16	26*
CCCNC(=O)N(C)C[C@@H]1Oc2cc(C#Cc3cccc(F)c3)ccc2S(=O)(=O)N([C@H](C)CO)C[C@H]1C	-35	2	-4	?	106*	71	47*	94*
COc1ccc(-c2ccc3c(c2)[C@H]2[C@H](CCN2C(=O)C2CCOCC2)[C@@H](CO)N3C)cc1	-4	/	2	12	/	/	/	/
C[C@H]1CN([C@@H](C)CO)C(=O)c2cc(-c3ccccc3)cnc2O[C@@H]1CN(C)C(=O)Nc1ccccc1	-19	-5	1	22	/	/	/	/
COc1ccccc1-c1ccc([C@@H]2[C@@H](C#N)N(C(=O)NC(C)C)[C@@H]2CO)cc1	-9	0	-1	99*	96*	37	6	38*
C[C@@H]1CN([C@H](C)CO)C(=O)c2cccc(NC(=O)c3ccncc3)c2O[C@H]1CN(C)Cc1ccc2c(c1)OCO2	-7	3	-2	98*	91	74	23	25
C[C@@H]1CCCCO[C@H](CN(C)C(=O)Nc2ccc(C(F)(F)F)cc2)[C@H](C)CN([C@@H](C)CO)C(=O)c2cc(NC(=O)Nc3cccc4ccccc34)ccc2O1	-73	/	-1	86	/	/	/	/
C[C@@H]1CCCCO[C@@H](CN(C)Cc2ccc(C(=O)O)cc2)[C@H](C)CN([C@H](C)CO)C(=O)c2cc(NC(=O)C3CCCCC3)ccc2O1	40	-3	0	-5	/	/	/	/
COc1ccc(NC(=O)Nc2ccc3c(c2)C(=O)N([C@H](C)CO)C[C@@H](C)[C@@H](CN(C)C(=O)Nc2ccc4c(c2)OCO4)O3)cc1	-13	0	-1	11	/	/	/	/
C[C@H]1CN([C@@H](C)CO)C(=O)c2cc(NC(=O)Nc3ccc(C(F)(F)F)cc3)ccc2O[C@H]1CN(C)CC1CCCCC1	-48	1	/	71	/	/	/	/
O=S(=O)(c1ccccc1)N1CCCCN2[C@@H](CO)[C@@H](c3ccc(-c4ccccc4)cc3)[C@@H]2C1	-44	/	1	81	/	/	/	/
Cc1ccccc1S(=O)(=O)N1CC[C@@H]2[C@H](CO)Nc3ccc(-c4ccccc4F)cc3[C@@H]21	-12	/	1	110*	97*	77	8	106*
C[C@@H]1CN([C@H](C)CO)S(=O)(=O)c2ccc(/C=C/c3ccccc3)cc2O[C@H]1CN(C)Cc1cncnc1	-67	-2	-3	107*	98*	85	59*	65*
C[C@H](CO)N1C[C@H](C)[C@@H](CN(C)C(=O)Cc2ccncc2)Oc2cc(C3=CCCC3)ccc2S1(=O)=O	-20	4	15	96*	88	44	-8	13
COc1ccc2c3c(n(C)c2c1)[C@H](CO)N(C(=O)c1ccccc1)CC31CN(C(C)=O)C1	10	/	-1	/	/	/	/	/
C[C@@H]1CN([C@H](C)CO)C(=O)c2cc(N(C)C)ccc2O[C@@H](C)CCCCO[C@@H]1CN(C)C(=O)C1CCCCC1	21	-3	2	70	/	/	/	/
COc1ccccc1S(=O)(=O)N(C)C[C@@H]1Oc2cc(/C=C/c3ccccc3)ccc2S(=O)(=O)N([C@@H](C)CO)C[C@H]1C	?	-5	1	128*	102*	106*	65*	62*
C[C@@H]1CCCCO[C@@H](CN(C)S(=O)(=O)c2cn(C)cn2)[C@@H](C)CN([C@@H](C)CO)C(=O)c2cc(NS(=O)(=O)c3ccc(F)cc3)ccc2O1	19	/	-1	44	/	/	/	/
CCC(=O)N1CCCCN2[C@H](C1)[C@@H](c1ccc(C#Cc3ccccc3F)cc1)[C@@H]2CO	-9	/	-1	100*	100*	61	50*	105*
CC(C)CC#Cc1ccc2c(c1)O[C@@H](CN(C)C(=O)NC1CCCC1)[C@H](C)CN([C@H](C)CO)S2(=O)=O	-34	0	7	123*	109*	73	7	94*

Assay outcomes deposited in PubChem by Broad Institute.
